The record followed here is BindingDB's records for doi:10.1021/jm049559q (Tibotec, 2005).

Integrase, sequence (Q7ZJM1 whole entry): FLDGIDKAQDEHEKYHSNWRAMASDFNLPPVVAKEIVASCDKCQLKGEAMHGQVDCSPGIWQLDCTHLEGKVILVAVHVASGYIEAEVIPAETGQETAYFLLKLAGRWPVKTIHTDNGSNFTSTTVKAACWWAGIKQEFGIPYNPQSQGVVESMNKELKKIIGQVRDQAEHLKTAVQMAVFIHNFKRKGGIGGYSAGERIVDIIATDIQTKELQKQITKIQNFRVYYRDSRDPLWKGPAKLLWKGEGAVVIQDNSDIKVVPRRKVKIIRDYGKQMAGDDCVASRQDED

In the experiment the target is Integrase (Human immunodeficiency virus 1, UniProt Q7ZJM1). In words: Log of inhibitory concentration against human immunodeficiency virus type 1 integrase. In short, it runs like this:
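Strand transfer ELISA using recombinant His-tagged HIV-1 integrase expressed in E. coli BL21(DE3). 20 nM biotinylated processed viral DNA substrate is preincubated with 300 nM integrase for 5 min at 37 °C. Serial compound dilutions and 50 nM target DNA are then added in 20 mM Hepes pH 7.5, 25 mM NaCl, 5 mM MnCl2, 2 mM DTT, 50 µg/mL BSA and incubated 2 h at 37 °C. Products are captured on streptavidin plates, detected with anti-FITC peroxidase antibody and read by chemiluminescence.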
For the compound `COc1ccc(Cn2c(=O)c3c(=O)c4[nH]cc[nH]c4c(=O)c3c2=O)cc1`, half-maximal inhibition (IC50) required 562 nM.
With `O=c1c2[nH]cc[nH]c2c(=O)c2c(=O)n(Cc3ccc(Cl)cc3)c(=O)c12` the figure was 417 nM; with `COc1cccc(Cn2c(=O)c3c(=O)c4[nH]cc[nH]c4c(=O)c3c2=O)c1OC`, 427 nM; with `COc1ccc(Cn2c(=O)c3c(=O)c4[nH]cc[nH]c4c(=O)c3c2=O)c(OC)c1`, 427 nM.
Then `O=c1c2[nH]cc[nH]c2c(=O)c2c(=O)n(CCc3ccccc3)c(=O)c12`, with 2040 nM.
With `O=c1c2[nH]cc[nH]c2c(=O)c2c(=O)n(Cc3ccc(F)cc3)c(=O)c12` the figure was 417 nM; with `O=c1c2[nH]cc[nH]c2c(=O)c2c(=O)n(Cc3cccc(F)c3)c(=O)c12`, 562 nM.
In the case of `O=c1c2[nH]cc[nH]c2c(=O)c2c(=O)n(CCc3ccc4c(c3)OCO4)c(=O)c12`, the IC50 was found to be 1410 nM.
Then `O=c1c2[nH]cc[nH]c2c(=O)c2c(=O)n(Cc3ccc(OC(F)(F)F)cc3)c(=O)c12`, with 2040 nM.
Then `O=c1c2[nH]cc[nH]c2c(=O)c2c(=O)n(Cc3cccc(C(F)(F)F)c3)c(=O)c12`, with 427 nM; and `O=c1c2[nH]cc[nH]c2c(=O)c2c(=O)n(Cc3ccc4c(c3)OCO4)c(=O)c12`, with 562 nM.
